An excerpt weighted towards active compounds, which were near 1.9% of everything screened.
SR-BI uptake up – activators of SR-BI mediated DiI-HDL uptake, primary screen, ldlA[mSR-BI] CHO cells, DiI fluorescence. 3 h; 100 = double the neutral-control signal. activation, % at 12.5 µM. hit rate 0.096% among 320,000;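 active = mean replicate activation of at least 60% and every replicate at or above 60%; inconclusive = mean or all-replicate condition met, but not both; inactive = mean below 60% and not all replicates reaching 60%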;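 also: 0% = median plate neutral-control signal and 100% = twice that signal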
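Assay system: LDL receptor-deficient CHO ldlA cells overexpressing murine SR-BI / Medium: BSA-supplemented, HEPES-buffered Ham's F12, pH 7.4 / Probe or stimulus: DiI-labelled HDL at 10 µg/mL final / Timing: compound with DiI-HDL co-incubation, 3 h at 37 °C / Technique: bottom-read cell fluorescence after medium removal, ex 550/em 595 nm / Measure: HDL uptake via cellular fluorescence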
Glyco luc inh – increase of ERlucT glycosylation luciferase signal, primary screen, N-linked glycosylation inhibitor project, D54 ERlucT cells, luminescence, set 2. D54 ERlucT glycosylation luciferase reporter, 24 h; percent of 100 nM tunicamycin response. reporter increase, % at 12.5 µM. hit rate 0.23% among 360,000. AID 588692, 2011;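 active = mean luciferase reporter signal, scaled so untreated is 0 and the glycosylation-blocking control 100, at or above a set limit in every replicate; inconclusive = mean reaches the limit but not every replicate does; inactive = mean below the limit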;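 also: luciferase carries N-glycosylation sites so blocking glycosylation raises the light; 0% = median of neutral control wells and 100% = median of 100 nM tunicamycin wells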
Rtt109 Vps75 – inhibitors of C. albicans Rtt109/Vps75 HAT, primary screen, biochemical, ThioGlo CoA-SH fluorescence, plate reader; inhibition, % at 34.9 µM; hit rate 0.16% among 330,000; AID 540336, 2011; purified Rtt109/Vps75, 4 h; Histone acetyltransferase RTT109 (Candida albicans (strain SC5314 / ATCC MYA-2876)), …;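 active = inhibition of at least 50% in every replicate; inconclusive = best replicate reaches 50% inhibition but some replicates fall short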
Target sequence (Q5AAJ8 whole entry, looked up): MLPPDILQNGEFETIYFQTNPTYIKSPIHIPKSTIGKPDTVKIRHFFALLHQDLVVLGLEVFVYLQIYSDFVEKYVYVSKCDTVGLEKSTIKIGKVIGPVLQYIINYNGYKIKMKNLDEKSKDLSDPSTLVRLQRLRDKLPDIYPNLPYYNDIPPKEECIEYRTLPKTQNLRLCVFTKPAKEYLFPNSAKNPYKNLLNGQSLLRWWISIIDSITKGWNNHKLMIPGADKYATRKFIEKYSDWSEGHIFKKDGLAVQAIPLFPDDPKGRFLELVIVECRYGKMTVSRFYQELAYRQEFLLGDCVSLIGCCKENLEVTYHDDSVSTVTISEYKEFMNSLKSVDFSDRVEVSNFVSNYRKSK
Env fusion inh – inhibitors of HIV-1 Env-driven cell-cell fusion, primary screen, HeLa-JRFL effector, CEM21 target cells, luciferase. inhibition, % at 12.3 µM. hit rate 1.1% among 360,000;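 active = mean replicate inhibition score of at least 50 and every replicate individually at or above 50; inconclusive = only one of the two criteria met; inactive = mean below 50 and not all replicates reaching 50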;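 also: 0% = plate neutral controls and 100% = maraviroc near 300 nM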
SR-BI HDL uptake – inhibitors of SR-BI mediated HDL lipid uptake, primary screen, ldlA[mSR-BI] cells, fluorescence, single point. Scavenger receptor class B member 1 (Mus musculus), Q61009. ldlA[mSR-BI] CHO cells, DiI-HDL uptake fluorescence, 3 h. inhibition, % at 12.5 µM. hit rate 0.96% among 320,000. AID 488896, 2010;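 active = mean replicate inhibition of at least 70% and a set share of replicates each scoring 70 or more; inconclusive = meets just one of the two criteria; inactive = fails both criteria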;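 also: 0% = median of neutral control wells and 100% = median of positive control wells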
PglD DTNB – C. jejuni PglD acetyltransferase inhibitors, primary screen, biochemical, DTNB colorimetric, single point | UDP-N-acetylbacillosamine N-acetyltransferase PglD (Campylobacter jejuni) | purified PglD enzyme, DTNB colorimetric CoA detection | inhibition, % at 12.5 µM | hit rate 0.098% among 360,000 | AID 602405, 2012; in the data active = inhibition above about 16%, passing the limit was not always enough; inconclusive = no clear call, values can overlap the other calls
DiI quench – counter-screen for SR-BI lipid transfer inhibitors: DiI fluorescence quenchers; shares compounds with SR-BI HDL uptake; cell-free DiI-HDL fluorescence quenching, 30 min; AC50, µM (top dose mostly 35 µM), for the others: at the top dose activity change, negative = quenching; hit rate 20% among 470; AID 540326;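 active = quenching, a falling signal, with AC50 below a set limit tied to the top valid dose, actives reach about 32 µM in these data; inconclusive = no clear call, values can overlap the other calls; inactive = rising signal, and the rest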
PglD inh SP – PglD acetyltransferase inhibitors, confirmation, biochemical, DTNB absorbance, single point, cherry-picked samples; 320 tested, under 10 active; AID 743156, 2013; inhibition, % at 20 µM; Purified C. jejuni PglD, DTNB absorbance 412 nm; shares compounds with PglD DTNB;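 active = mean inhibition across replicates of at least 20% with every single replicate also at 20% or more; inconclusive = mean inhibition at least 20% but some replicate falls below 20%; inactive = mean inhibition under 20% and not all replicates reach it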;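 also: initial rate of CoA release by acetyl transfer from AcCoA to the UDP-4-amino sugar; 0% = median of neutral control wells and 100% = median of positive control wells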
* marks the source's active call; other numbers are inactive results; ? = inconclusive; . = no result shown; [ ] = dose if it differs, or a comment.

SMILES	SR-BI uptake up	Glyco luc inh	Rtt109 Vps75	Env fusion inh	SR-BI HDL uptake	PglD DTNB	PglD inh SP	others
C[C@H](NC(N)=O)C(=O)Nc1ccc2c(c1)OCO2	31.3	3.0	-3.4	-2.0	-31.3	22.1*	2.9
COc1ccc(S(=O)(=O)NCCc2ccc(F)cc2)cc1	-2.3	-1.1	4.9	-35.5	2.3	-4.3	.
O=C(O)c1cccnc1SC1CC(=O)N(Cc2ccccc2)C1=O (stereo not given)	0.8	1.7	-0.7	-3.0	-0.8	39.0*	1.6
COc1ccccc1CN(C)C(C)C(=O)Nc1cccc(C(C)=O)c1 (stereo not given)	-8.7	-2.6	4.2	-1.7	8.7	3.0	.
O=C(C[C@@H]1CC[C@@H]2[C@H](COC[C@@H](O)CN2C(=O)c2ccc3c(c2)OCO3)O1)NC1CCCC1	.	.	.	2.1[16.7 µM]	.	-0.9	.
CCc1cc2c(=O)c(-c3cscn3)coc2c(CN(C)C)c1O	-6.5	0.8	-170.5	.	6.5	3.0	.
C[C@@H]1CN([C@@H](C)CO)C(=O)Cc2cc(NC(=O)Cc3cn(C)c4ccccc34)ccc2O[C@H]1CN(C)CC1CCCCC1	.	.	.	9.8[16.7 µM]	.	1.7	.
CC(C)C#Cc1cnc2c(c1)C(=O)N([C@@H](C)CO)C[C@@H](C)[C@H](CN(C)C(=O)Nc1cccc(F)c1)O2	.	.	.	8.4[16.7 µM]	.	2.6	.
Cn1cnc(S(=O)(=O)N2C[C@H](O)COC[C@H]3O[C@@H](CC(=O)NC4Cc5ccccc5C4)CC[C@@H]32)c1	.	.	.	-3.0[16.7 µM]	.	-0.6	.
O=C(NCC1CC1)[C@H]1[C@H](CO)[C@H]2Cn3c(cccc3=O)[C@@H]1N2C(=O)c1cccnc1	.	.	.	.	.	6.1	.
CCOc1ccc(N2CC(C(=O)NCCc3ccc(S(N)(=O)=O)cc3)CC2=O)cc1 (stereo not given)	.	-0.7	-12.7	-0.1	.	30.7*	?
COCC(=O)Nc1ccc2c(c1)C(=O)N(C)[C@@H]1CC[C@@H](CC(=O)NCc3ccccc3F)O[C@@H]1CO2	.	.	.	0.1[16.7 µM]	.	1.2	.
COc1cnc(-c2cccc(C(F)(F)F)c2)c(NC(=O)c2cc3ccccc3s2)n1	.	-7.7	.	-17.5	.	30.0*	1.6
Cc1ccc(Sc2nc(-c3ccccc3)nnc2C(F)(F)F)cc1	-70.1	13.5	-0.7	-18.0	?	-1.0	.	DiI quench=-1.4%
Cc1cccc(CCNC(=O)CCc2nc(-c3ccccc3F)no2)c1	3.0	-1.7	-4.4	.	-3.0	-4.9	.
Cn1ncc(C(=O)Nc2ccc(OC(F)(F)F)cc2)c1-n1cccc1	-15.7	5.3	-24.1	13.9	15.7	21.3*	-4.7
COc1cc(-c2noc(C)c2C#Cc2ccc(N)cc2)cc(OC)c1OC	-29.9	8.6	5.8	-335.3	29.9	1.4	.
C[C@@H]1CCCCO[C@H](CN(C)S(C)(=O)=O)[C@@H](C)CN([C@H](C)CO)C(=O)c2cc(NC(=O)Nc3cccc4ccccc34)ccc2O1	.	.	.	1.8[16.7 µM]	.	0.9	.
O=C(NC1CCCCC1)c1cccc(NC(=O)c2ccccc2Cl)c1	.	-0.9	.	20.9	.	22.2*	1.3
O=C(OCC(=O)N1CCC(Cc2ccccc2)CC1)c1ccc(O)cc1	.	-1.6	.	5.9	.	23.6*	-2.4
CC1(C)C(=O)Nc2ccccc2N1C(=O)CSc1nnc2ccccn12	13.2	0.0	-1.9	14.8	-13.2	35.4*	-1.1
Cc1ccc(S(=O)(=O)N(C)C)cc1NC(=O)CSc1nnnn1-c1ccc(O)cc1	-12.3	2.4	-0.2	2.1	12.4	28.0*	-8.0
C[C@@H]1CCCCO[C@@H](CN(C)Cc2ccc(C(=O)Nc3ccccc3N)cc2)[C@@H](C)CN([C@H](C)CO)C(=O)c2cc(NC(=O)Nc3ccc4c(c3)OCO4)ccc2O1	.	.	.	3.2[16.7 µM]	.	-0.9	.
CCN(CC)S(=O)(=O)c1ccc(NS(=O)(=O)c2cccc(C)c2)cc1	5.1	0.4	11.2	-5.2	-5.1	24.9*	-0.3
Cc1ccc(C(=O)Nc2ccccc2C(=O)NCc2ccco2)cc1	-8.4	1.1	-0.3	.	8.4	.	.
SMILES	SR-BI uptake up	Glyco luc inh	Rtt109 Vps75	Env fusion inh	SR-BI HDL uptake	PglD DTNB	PglD inh SP	others
C[C@H](CO)N1C[C@H](C)[C@@H](CN(C)C(=O)c2ccccc2)OCCCC[C@H](C)Oc2ccc(NS(C)(=O)=O)cc2C1=O	.	.	.	6.1[16.7 µM]	.	-1.9	.
Cc1noc(C)c1NC(=O)Nc1ccc2c(c1)C(=O)N([C@@H](C)CO)C[C@@H](C)[C@H](CN(C)CC1CCCCC1)O2	.	.	.	-2.7[16.7 µM]	.	8.5	.
C[C@@H]1CN([C@H](C)CO)C(=O)Cc2cc(NC(=O)CCN3CCOCC3)ccc2O[C@@H]1CN(C)Cc1ccncc1	.	.	.	-4.7[16.7 µM]	.	5.2	.
CC1CN2C(c3ccc([N+](=O)[O-])cc3)=CSC2=N1 (stereo not given)	7.7	0.3	5.8	-29.2	-7.7	74.9*	1.8
CCOc1ccc(NC(=O)NN2C(C)CCCC2C)cc1 (stereo not given)	-5.0	3.0	-2.7	-7.8	5.0	20.0*	6.2
C=C(C)C(=O)Nc1cccc(C2=NOC3(C2)C[C@@H](C(N)=O)N(C(=O)C2(C)CC2)C3)c1 (stereo not given in full)	24.3	-2.4	-9.7	-5.7	-24.3	22.9*	1.9
C[C@@H]1CN([C@H](C)CO)C(=O)Cc2cc(NC(=O)Cc3ccccc3)ccc2O[C@@H]1CN(C)C(=O)Nc1ccc2c(c1)OCO2	.	.	.	12.5[16.7 µM]	.	7.7	.
CCc1ccc(/C=C2\SC(=S)N(CCCC(=O)Nc3cc(C)on3)C2=O)cc1	.	-0.2	.	35.8	.	21.0*	-2.3
O=C(C[C@H]1C=C[C@H](NS(=O)(=O)c2ccccc2)[C@@H](CO)O1)NCc1ccccc1F	.	.	.	14.4[16.7 µM]	.	2.7	.
CCCNC(=O)Nc1ccc2c(c1)C(=O)N(C)C[C@H](OC)[C@H](C)CN(C(C)=O)[C@@H](C)CO2	.	.	.	-5.7[16.7 µM]	.	10.8	.
Nc1cc(=O)[nH]c(=S)n1-c1cccc(C(F)(F)F)c1	42.7	3.3	0.5	-46.9	-42.7	44.2*	0.3

High-throughput results as filed in PubChem.
